In the library only some 8.2% were active in any assay of this set; here they are far more common.
M1 antagonist: blocks the rat M1 muscarinic receptor response to acetylcholine; CHO-M1 cells, Fluo-4 calcium, ACh EC80 antagonist mode; hits give low values; P08482; AID 628; 64,000 compounds, 3.4% hits; B-score at 10 µM;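 active means calcium fluorescence response, raw or row-and-column corrected B-score, differing from the plate sample mean either way at a set confidence level, mostly lower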
D1 allo mod: allosterically modulates the human D1 dopamine receptor. HEK293 D1, CRE-luciferase, dopamine EC30 potentiation; actives deviate in either direction. P21728. 58,000 compounds, 5.9% hits. B-score at 10 µM;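 active means luminescence count or its row- and column-corrected plate score outside the 99.7% band of the plate's sample wells, on either side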
Target sequence (P21728 whole entry, looked up): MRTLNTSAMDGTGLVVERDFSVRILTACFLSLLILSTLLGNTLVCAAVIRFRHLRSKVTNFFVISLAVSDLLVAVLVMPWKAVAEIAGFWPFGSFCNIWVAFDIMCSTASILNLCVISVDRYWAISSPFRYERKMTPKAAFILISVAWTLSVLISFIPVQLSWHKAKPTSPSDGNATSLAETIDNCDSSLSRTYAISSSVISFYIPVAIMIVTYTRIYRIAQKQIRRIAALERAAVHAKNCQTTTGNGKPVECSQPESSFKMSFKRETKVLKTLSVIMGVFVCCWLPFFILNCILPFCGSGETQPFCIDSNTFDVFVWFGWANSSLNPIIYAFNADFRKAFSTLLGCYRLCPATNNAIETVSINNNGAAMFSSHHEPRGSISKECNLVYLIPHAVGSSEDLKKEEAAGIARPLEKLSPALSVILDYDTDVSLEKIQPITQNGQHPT
HePTP inhibitor: inhibitors of human HePTP phosphatase; AID 521; inhibition, % at 20 µM; P35236; recombinant HePTP phosphatase activity, OD absorbance; 110,000 compounds, 0.64% hits; in the data active means inhibition above about 50%;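 further: plate controls were vehicle for no effect and reference inhibitor for full effect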
RORa activator: activators of human nuclear receptor RORA | P35398 | CHO-K1 Gal4-RORA LBD luciferase reporter, luminescence; percent increase over mock-subtracted basal signal | activation, % at 10 µM | 65,000 compounds, 1.5% hits;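 active means activation above the mean of all tested compounds plus 3 SD, cut at about 49% in these data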;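 further: 0% = DMSO-treated RORA cells and 100% = added signal equal to DMSO minus mock-transfected cells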
M1 ag: M1 muscarinic receptor agonism; CHO-M1 cells, Fluo-4 calcium fluorescence, agonist mode; hits give high values; B-score at 10 µM; 64,000 compounds, 3% hits;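 active means fluorescence rise, raw or as B-score row- and column-corrected plate score, outside the 99.7% band of its plate's samples, either direction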
SF-1 act: SF-1 (human) activation; Q13285; CHO-K1 Gal4-SF-1 LBD luciferase reporter; % increase over DMSO SF-1-specific signal; activation, % at 10 µM; 65,000 compounds, 1.9% hits; AID 522;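 active means activation above the mean activation of all tested compounds plus 3 SD, cut at about 50% in these data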
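Compound – one dose, 10 µM compound, 1% DMSO · Test system – transient Gal4-SF-1 LBD reporter, CHO-K1 · Input – 4,000 cells in each well · Read-out basis – percent activation relative to DMSO median and mock-transfected background · Replicates – single measurement per compound · Technique – steady-glow luciferase luminescence, read after 15 min reagent incubation · Timing – 20 h compound treatment, 37 °C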
D1 PAM confirm: confirmation of human D1 dopamine receptor allosteric modulators; shares compounds with D1 allo mod; HEK293 D1 CRE-luciferase, dopamine EC30 potentiation; hits give high values; luminescence at 10 µM; 2,200 compounds, 88% hits;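 active means luminescence in either of two replicates above the same-plate mean plus 3 SD of the low-dose dopamine control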
D1 no dopamine: activates D1 CRE-luciferase signal without dopamine present | shares compounds with D1 allo mod | HEK293 D1 CRE-luciferase, luminescence, no dopamine; hits give high values | luminescence at 10 µM | 1,900 compounds, 0.8% hits | AID 646; in the data active means luminescence above about 3900
Isoprot counter: isoproterenol response counter-screen activity for D1 modulators | 2,200 compounds, 63% hits | shares compounds with D1 allo mod | calls only at 10 µM | HEK293 D1 CRE-luciferase, isoproterenol EC30 counter-screen;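 active means luminescence in either replicate above plate mean of wells with a partly effective reference agonist dose plus 3 SD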;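 further: isoproterenol raises cAMP through native beta-adrenoceptor Gs so signal bypasses D1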
* marks the source's active call; other numbers are inactive results.

O=C1CC(Cc2ccc(Br)cc2)C(=O)N1Cc1ccccc1 (stereo not drawn) was read as HePTP inhibitor 0.
`CC(=O)Oc1c(Cl)c(N2CCOCC2)c(OC(C)=O)c2ccccc12` gave M1 antagonist -1.3, D1 allo mod 3.1*, HePTP inhibitor -6, RORa activator 6, M1 ag 1.7, SF-1 act 0, D1 PAM confirm 5620*, D1 no dopamine 1464 and Isoprot counter inactive.
For CCCSc1nc2c(c(=O)[nH]c(=O)n2C)n1Cc1ccc(C)cc1 the results were M1 antagonist -0.19, D1 allo mod -0.068, HePTP inhibitor 0, RORa activator 25, M1 ag 0.024 and SF-1 act -2.
CCOC(=O)c1ccc2nc(NC(=O)C(C)C)sc2c1 was read as M1 antagonist -1.3, D1 allo mod 5.4*, HePTP inhibitor 8, RORa activator 68*, M1 ag -0.63, SF-1 act 43, D1 PAM confirm 7532, D1 no dopamine 1532 and Isoprot counter inactive.
`CN1CCN(C(=O)c2cccc(F)c2)CC1` gave HePTP inhibitor -19.
For CC(O)(C#CCN1CCCCC1)c1ccccc1 (stereo not drawn) the results were HePTP inhibitor -9.
For CSc1nc(N2CCOCC2)c2ccccc2n1 the results were M1 antagonist -0.63, D1 allo mod 9.4*, HePTP inhibitor 0, RORa activator -4, M1 ag 1, SF-1 act 11, D1 PAM confirm 16028* and Isoprot counter active.
For CCOc1cc(C2NC(=S)NC(C)=C2C(=O)Nc2ccc(C)cc2)ccc1O (stereo not drawn) the results were HePTP inhibitor 13.
Screening COc1ccc(C2/C(=C(\O)c3ccc([N+](=O)[O-])cc3)C(=O)C(=O)N2CCCCCC(=O)O)cc1 (stereo not drawn) returned HePTP inhibitor -1.
Screening CCC(=O)N1CCc2cc(OC)c(OC)cc2C1COc1ccc(C(=O)OC)cc1 (stereo not drawn) returned M1 antagonist -0.006, D1 allo mod 15*, HePTP inhibitor 4, RORa activator 2, M1 ag 0.48, SF-1 act 24, D1 PAM confirm 20996*, D1 no dopamine 3492 and Isoprot counter active.
For O=c1cc(-c2ccccc2)c2ccccc2[nH]1 the results were M1 antagonist 0.14, D1 allo mod 10*, HePTP inhibitor -10, RORa activator -4, M1 ag 2.1, SF-1 act 3, D1 PAM confirm 12072*, D1 no dopamine 1476 and Isoprot counter active.
Screening CCC(=O)Nc1cc2c(cc1C(=O)c1ccccc1)OCCO2 returned M1 antagonist -0.11, D1 allo mod 13*, HePTP inhibitor 5, RORa activator -31, M1 ag -0.85, SF-1 act 0, D1 PAM confirm 15532* and Isoprot counter active.
Cc1cccc(NC(=S)NC(NC(=O)c2ccccc2F)C(Cl)(Cl)Cl)c1 (stereo not drawn) was read as HePTP inhibitor 5.
For Cc1nn(-c2ccc(C(F)(F)F)cn2)c(C)c1Oc1ccccc1O the results were HePTP inhibitor 3.
Screening CCN(CC)c1nc(C#N)nc(N(CC)CC)n1 returned M1 antagonist 0.43, D1 allo mod 14*, HePTP inhibitor 14, RORa activator -8, M1 ag 0.22, SF-1 act 1, D1 PAM confirm 15976*, D1 no dopamine 1596 and Isoprot counter active.
For Cc1cc(OC(=O)c2ccccc2)n(CCC#N)n1 the results were M1 antagonist -0.054, HePTP inhibitor -4, RORa activator 45, M1 ag -1.6 and SF-1 act 5.
Screening CCOC(=O)c1[nH]c2c(c1C)C(=O)CC(c1ccc(OC)c(OC)c1)C2 (stereo not drawn) returned M1 antagonist -0.34, D1 allo mod -0.59, HePTP inhibitor -12, RORa activator -17, M1 ag 0.92 and SF-1 act -23.
For O=C(CSc1nc2ccccc2c(=O)n1Cc1ccccc1)c1ccc(Cl)cc1 the results were HePTP inhibitor -2.
For CC1CCCN(c2nc3c(c(=O)[nH]c(=O)n3C)n2Cc2ccccc2Cl)C1 (stereo not drawn) the results were M1 antagonist 0.089, D1 allo mod 4.5*, HePTP inhibitor 4, RORa activator 1, M1 ag 1.1, SF-1 act -6, D1 PAM confirm 12012* and Isoprot counter active.
`CCCc1nc(N)c(C#N)c(N)c1C#N` gave M1 antagonist 0.69, D1 allo mod 19*, HePTP inhibitor -1, RORa activator -9, M1 ag 0.16, SF-1 act 8, D1 PAM confirm 17760*, D1 no dopamine 1744 and Isoprot counter active.
COc1ccc(-c2cn3ccccc3n2)cc1OC was read as M1 antagonist 0.0029, D1 allo mod 12*, HePTP inhibitor 6, RORa activator 49*, M1 ag -0.14, SF-1 act 30, D1 PAM confirm 12712* and Isoprot counter active.
`N#CCSc1nc(N)c(C#N)c(C2CCCCC2)c1C#N` gave M1 antagonist 0.75, D1 allo mod 9*, HePTP inhibitor -11, RORa activator 12, M1 ag -1.2, SF-1 act -3, D1 PAM confirm 13172* and Isoprot counter active.
For COc1ccc(C(=O)Oc2cccnc2)cc1OC the results were M1 antagonist -0.92, D1 allo mod 8.6*, HePTP inhibitor 5, RORa activator -15, M1 ag -1.8, SF-1 act 14, D1 PAM confirm 20932*, D1 no dopamine 1664 and Isoprot counter active.
For C=CCNC(=S)NNC(=O)COc1cccc(C)c1 the results were HePTP inhibitor 1.

Source: PubChem BioAssay (several laboratories)
